Assay results: ChEMBL document CHEMBL2396611, “Synthesis and mechanism of hypoglycemic activity of benzothiazole derivatives” (J Med Chem, 2013)
Converted amounts (≈) assume the structure as drawn. The source made the active and inactive calls. The calls are words filed in the database; no cut-off is given here.

Tests used:
[1] = test system: L6; experiment: Effect on total GLUT1 expression in rat L6 cell lysate at 25 uM after 30 mins to 5 hrs by Western blot analysis; assay type: functional, cell-based
Method in brief: (§1)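 Fully differentiated L6 myotubes, preconditioned in αMEM with 23.0 mM D-glucose; insulin exposure 30 min, test exposure 5 h. Whole-cell lysates made in Tris-HCl pH 7.5 buffer with phosphatase and protease inhibitors, 40 min at 4 °C. Protein measured by Bradford, 5-60 µg per lane. Western blot probed with rabbit polyclonal anti-GLUT1 or anti-GLUT4.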

[2] = test system: L6; experiment: Effect on total GLUT4 expression in rat L6 cell lysate at 25 uM after 30 mins to 5 hrs by Western blot analysis; assay type: functional, cell-based; method in brief: as §1
[3] = test system: Mus musculus; experiment: Antidiabetic activity in overnight fast KKAy mouse assessed as total body glucose clearance at 30 to 75 mg/kg, sc bid for 2 days; assay type: functional; settings: dose mg/kg 30-75; route subcutaneous
[4] = test system: Mus musculus; experiment: Toxicity in overnight fast KKAy mouse assessed as reduction of daily food intake at 30 to 75 mg/kg, sc bid for 2 days; assay type: organism-based; parameters: dose 30-75 mg/kg, route subcutaneous; settings: in vivo, 48 h
Method in brief: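 Hyperglycemic KKAy mice given 30 or 75 mg/kg s.c. twice daily as a suspension in sesame oil; controls received oil (150 µl). Daily food intake recorded over the 2-day treatment; n=10 per group, mean ± SEM.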

[5] = biological target: Cytochrome P450 2D6 (Homo sapiens, UniProt P10635); experiment: Inhibition of CYP2D6 (unknown origin) by luminescent based assay; assay type: ADME
[6] = biological target: Cytochrome P450 3A4 (Homo sapiens, UniProt P08684); experiment: Inhibition of CYP3A4 (unknown origin) by luminescent based assay; assay type: ADME
[7] = Intrinsic clearance in BALB/c mouse liver microsomes at 2 uM; assay type: ADME, Microsome; settings: read-out: CLH
[8] = test system: Mus musculus; experiment: Antidiabetic activity in KKAy mouse assessed as reduction of blood glucose level at 30 to 75 mg/kg, sc bid for 4 days measured on day 3 relative to control; assay type: functional; parameters: scale not given: the % may be the effect or the level left; settings: dose mg/kg 30-75; route subcutaneous
Method in brief: (§2)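 Hyperglycemic KKAy mice injected s.c. twice daily for 4 days with compound at 30 or 75 mg/kg suspended in sesame oil; controls received sesame oil (150 µl). Blood glucose measured at the indicated times, with day-zero levels taken as 100%. n=10 per group, mean ± SEM, compared with oil-treated group.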

[9] = test system: Mus musculus; experiment: Antidiabetic activity in KKAy mouse assessed as reduction of blood glucose level at 30 to 75 mg/kg, sc bid for 4 days measured on day 2 relative to control; assay type: functional; parameters: scale not given: the % may be the effect or the level left; settings: dose mg/kg 30-75; route subcutaneous; method in brief: as §2
[10] = test system: Mus musculus; experiment: Antidiabetic activity in KKAy mouse assessed as reduction of blood glucose level at 30 to 75 mg/kg, sc bid for 4 days measured on day 1 relative to control; assay type: functional; parameters: scale not given: the % may be the effect or the level left; settings: dose mg/kg 30-75; route subcutaneous; method in brief: as §2
[11] = test system: Mus musculus; experiment: Antidiabetic activity in KKAy mouse assessed as reduction of blood glucose level at 30 to 75 mg/kg, sc bid for 4 days; assay type: functional, organism-based; method in brief: as §2
[12] = biological target: 5'-AMP-activated protein kinase catalytic subunit alpha-2 (Rattus norvegicus) (UniProt Q09137); experiment: Activation of AMPK in rat L6 cells assessed as increase of [3H]dGlc uptake after 5 hrs in presence of Akt/PKB inhibitor 1,3-dihydro-1-(1-((4-(6-phenyl-1Himidazo[4,5-g]quinoxalin-7-yl)phenyl)methyl)-4-piperidinyl)-2H-benzimidazol-2-one trifluoroacetate salt hydrate; assay type: cell-based
Method in brief: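 Myotubes treated with compound, insulin or vehicle in the absence or presence of 100 nM wortmannin or 100 nM Akt/PKB inhibitor, each added 30 min before compound or insulin. Compound C 5 μM was added 5 h before the uptake assay. Rate then measured by the standard 5-min [3H]dGlc uptake assay.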

[13] = test system: L6; experiment: Increase of myc-tagged GLUT1 translocation in rat L6 cell plasma membrane at 25 uM after 30 mins to 5 hrs by colorimetric analysis; assay type: functional, cell-based
Method in brief: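 L6 lines stably carrying GLUT4myc or GLUT1myc, treated 5 h with test agent or DMSO; insulin given for 30 min. Live myotubes incubated with rabbit anti-c-Myc (1:200), washed, fixed in 3% formaldehyde, then HRP anti-rabbit IgG (1:2000). Developed with OPD and read at 492 nm to give relative surface transporter abundance.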

[14] = test system: L6; experiment: Cytotoxicity against rat L6 cells assessed as cell viability at 25 to 200 uM after 24 hrs by MTT assay; assay type: cell-based; settings: l6, 24 h
[15] = biological target: 5'-AMP-activated protein kinase catalytic subunit alpha-2 (Rattus norvegicus) (UniProt Q09137); experiment: Activation of AMPK in rat L6 cells assessed as AS-160 phosphorylation at Thr642 at 250 mM after 40 mins by Western blot analysis relative to control; assay type: cell-based
Method in brief: (§3)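 Fully differentiated L6 myotubes, preincubated 3 h with or without 5 μM Compound C. Test agents: compound at 25 μM for 3 h, sorbitol 250 mM for 40 min, AICAR 4 mM for 30 min. Whole-cell lysates probed by Western blot for pSer79-ACC, ACC, pThr642-AS-160, AS-160 and α-tubulin; band densities summarized, n=3, vs respective controls.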

[16] = biological target: 5'-AMP-activated protein kinase catalytic subunit alpha-2 (Rattus norvegicus) (UniProt Q09137); experiment: Activation of AMPK in rat L6 cells assessed as ACC phosphorylation at Ser79 at 4 mM after 30 mins by Western blot analysis relative to control; assay type: cell-based; method in brief: as §3
[17] = biological target: 5'-AMP-activated protein kinase catalytic subunit alpha-2 (Rattus norvegicus) (UniProt Q09137); experiment: Activation of AMPK in rat L6 cells assessed as ACC phosphorylation at Ser79 at 25 uM after 3 hrs by Western blot analysis relative to control; assay type: cell-based; method in brief: as §3
[18] = biological target: 5'-AMP-activated protein kinase catalytic subunit alpha-2 (Rattus norvegicus) (UniProt Q09137); experiment: Activation of AMPK in rat L6 cells assessed as increase of [3H]dGlc uptake at 25 uM after 5 hrs in presence of insulin; assay type: cell-based
Method in brief: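 Myotubes in serum-free αMEM with 0.5% BSA and 23.0 mM D-glucose for 9 h. Compound 25 μM or DMSO (0.1% v/v) given for the last 5 h; insulin 100 nM for the last 20 min. [3H]dGlc uptake read as 5-min PBS pulse with 0.1 mmol/L dGlc; basal rate taken as 100%.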

[19] = Solubility of the compound in water; assay type: physicochemical; settings: buffer
[20] = test system: L6; experiment: Activation of AMPKalpha in rat L6 cells assessed as phosphorylation at Thr172 at 25 uM after 4 hrs by Western blot analysis relative to control; assay type: cell-based
Method in brief: (§4)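 L6 myotubes treated 4 h with increasing compound concentrations (5 to 150 μM) or DMSO. Whole-cell lysates immunoblotted for pThr172-AMPKα, AMPKα and α-tubulin; phosphorylation expressed relative to DMSO-treated control.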

[21] = test system: L6; experiment: Activation of AMPKalpha in rat L6 cells assessed as phosphorylation at Thr172 at 15 uM after 4 hrs by Western blot analysis relative to control; assay type: cell-based; method in brief: as §4
[22] = Lipophilicity, log P of the compound; assay type: physicochemical; settings: octanol/water
[23] = test system: L6; experiment: Activation of AMPKalpha in rat L6 cells assessed as phosphorylation at Thr172 at 5 uM after 4 hrs by Western blot analysis relative to control; assay type: cell-based; method in brief: as §4
[24] = biological target: 5'-AMP-activated protein kinase catalytic subunit alpha-2 (Rattus norvegicus) (UniProt Q09137); experiment: Activation of AMPK in rat L6 cells assessed as increase of [3H]dGlc uptake after 5 hrs; assay type: cell-based
Method in brief: (§5)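 Fully differentiated L6 myotubes preincubated 24 h in αMEM with 2% FCS and 23.0 mmol/L D-glucose, then 4 h serum-free with 0.5% BSA. Compound or DMSO vehicle given for the indicated times or concentrations. Uptake read after 5 min at room temperature in PBS pH 7.4 with 0.1 mmol/L dGlc and 1.3 μCi/mL [3H]dGlc, by scintillation of SDS lysates. Zero-time basal rate set as 100%; n=6.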

[25] = biological target: 5'-AMP-activated protein kinase catalytic subunit alpha-2 (Rattus norvegicus) (UniProt Q09137); experiment: Activation of AMPK in rat L6 cells assessed as increase of [3H]dGlc uptake at 10 to 200 uM; assay type: cell-based; settings: TDE = time-dependent effect; method in brief: as §5

5'-AMP-activated protein kinase catalytic subunit alpha-2 (Rattus norvegicus), sequence (Q09137 whole entry): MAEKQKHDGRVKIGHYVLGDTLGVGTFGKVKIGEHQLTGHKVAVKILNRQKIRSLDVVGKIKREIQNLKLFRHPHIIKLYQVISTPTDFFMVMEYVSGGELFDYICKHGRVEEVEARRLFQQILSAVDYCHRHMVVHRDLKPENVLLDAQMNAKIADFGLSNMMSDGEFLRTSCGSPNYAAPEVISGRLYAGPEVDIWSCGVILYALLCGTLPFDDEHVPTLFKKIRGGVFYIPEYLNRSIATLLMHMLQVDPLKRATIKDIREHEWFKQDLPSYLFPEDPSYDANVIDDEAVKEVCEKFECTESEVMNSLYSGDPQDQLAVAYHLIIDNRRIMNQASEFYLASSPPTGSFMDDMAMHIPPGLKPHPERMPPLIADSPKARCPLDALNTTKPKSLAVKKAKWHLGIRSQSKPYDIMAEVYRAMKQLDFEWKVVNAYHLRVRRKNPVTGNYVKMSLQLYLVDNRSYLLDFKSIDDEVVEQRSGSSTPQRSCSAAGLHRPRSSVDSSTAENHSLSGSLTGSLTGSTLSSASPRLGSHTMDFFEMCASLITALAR
Cytochrome P450 2D6, sequence (P10635 whole entry): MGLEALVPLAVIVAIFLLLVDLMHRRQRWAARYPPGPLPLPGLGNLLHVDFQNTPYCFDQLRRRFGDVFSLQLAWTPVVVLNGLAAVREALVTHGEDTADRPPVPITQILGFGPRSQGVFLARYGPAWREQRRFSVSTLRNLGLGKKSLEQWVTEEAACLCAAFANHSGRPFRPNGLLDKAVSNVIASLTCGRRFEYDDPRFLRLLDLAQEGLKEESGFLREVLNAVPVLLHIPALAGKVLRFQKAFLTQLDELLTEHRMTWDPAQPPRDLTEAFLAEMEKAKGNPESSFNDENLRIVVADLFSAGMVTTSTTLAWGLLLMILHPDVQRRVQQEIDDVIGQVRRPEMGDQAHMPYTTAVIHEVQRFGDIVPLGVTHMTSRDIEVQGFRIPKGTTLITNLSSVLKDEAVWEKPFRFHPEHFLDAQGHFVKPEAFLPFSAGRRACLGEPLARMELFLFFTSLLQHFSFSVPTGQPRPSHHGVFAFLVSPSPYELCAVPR
Cytochrome P450 3A4, sequence (P08684 whole entry): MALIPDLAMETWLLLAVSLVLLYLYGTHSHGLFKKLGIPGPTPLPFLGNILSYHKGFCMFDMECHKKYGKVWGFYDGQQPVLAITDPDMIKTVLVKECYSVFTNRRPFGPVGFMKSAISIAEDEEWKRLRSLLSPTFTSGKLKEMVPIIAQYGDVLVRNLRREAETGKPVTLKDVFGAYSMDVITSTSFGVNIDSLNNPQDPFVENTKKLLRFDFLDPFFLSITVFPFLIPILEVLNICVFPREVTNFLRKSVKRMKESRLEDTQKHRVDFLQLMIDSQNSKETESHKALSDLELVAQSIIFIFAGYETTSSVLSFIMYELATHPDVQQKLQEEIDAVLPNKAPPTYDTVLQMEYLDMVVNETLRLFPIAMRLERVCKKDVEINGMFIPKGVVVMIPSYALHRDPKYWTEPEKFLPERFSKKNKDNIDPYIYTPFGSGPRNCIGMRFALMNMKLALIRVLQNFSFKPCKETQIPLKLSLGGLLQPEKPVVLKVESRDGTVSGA

CCOc1ccc2nc(SCc3nc4ccccc4s3)sc2c1
Activity [1]: inactive
Activity [2]: inactive
Activity [3]: 40%
Activity [4]: Non-toxic
inhibition (INH) [5]: 64.4%
inhibition (INH) [6]: 77.1%
microsomal CLint at 2 µM [7]: 692 µL/min/mg
Activity [8]: 50%
Activity [9]: 45%
Activity [10]: 30%
Activity [11]: Active
Activity [12]: Active
Activity [13]: inactive
Activity [14]: Non-toxic
fold change (FC) [15]: 1.55
fold change (FC) [16]: 3.63
fold change (FC) [17]: 1.75
Activity [18]: Active
solubility [19]: 12.1 µM (≈ 4.33 µg/mL)
fold change (FC) [20]: 6.8
fold change (FC) [21]: 5.5
logP [22]: 4.34
fold change (FC) [23]: 2
Activity [24]: Dose-dependent effect
Activity [25]: tde
